Consider 38 molecules from ChEMBL document CHEMBL1145123, “Trisubstituted acridine derivatives as potent and selective telomerase inhibitors” (J Med Chem, 2003).

What is called IC50 is the concentration at which inhibition is half-maximal. Higher therefore signals weaker potency in that assay. By EC50 is commonly meant the midpoint of the concentration-response curve. A lower EC50 goes with a more potent agent.

Assay [1] is described as follows: […]. The class given is functional, cell-based. The conditions noted are these: Homo sapiens, A-431.
Assay [2] addresses Telomerase reverse transcriptase (Homo sapiens, UniProt O14746). As to the kind of experiment: Inhibitory activity against human telomerase. In a few lines: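 Modified TRAP assay with extract protein (0.04 μg) from exponentially growing A2780 cells. The enzyme was heat-inactivated at 80 °C, then CX primer was added and 31 PCR cycles were run. Products were quantified by gel phosphorimaging or filter scintillation counting. Agents were first screened against Taq polymerase at 1–50 μM.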

A short description of assay [3]: Cytotoxicity against ovarian carcinoma A2780 cell lines. The conditions noted are these: Homo sapiens. It counts as functional, cell-based. In a few lines:
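SRB assay. Cells were seeded at 3000–6000 per well and attached overnight. Salts dissolved in water at 500 μM were added in quadruplicate at 0.05, 0.25, 1, 5 and 25 μM final for 96 h. Cells were then fixed with cold 10% TCA and stained with 0.4% SRB. A540 was expressed as % of untreated control, and IC50 was derived.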

For assay [4], the species on record is Homo sapiens. The experiment in a line: Affinity constant for binding to human 22-mer quadruplex. The class given is functional.
The target in the next assay is Nucleic Acid. The experiment in a line: (§1) Affinity constant for binding to duplex DNA. The class given is functional, Homo sapiens.
The species named for assay [5] is Homo sapiens. Described as §1. It counts as functional, organism-based.

Chain of Telomerase reverse transcriptase (O14746 whole entry): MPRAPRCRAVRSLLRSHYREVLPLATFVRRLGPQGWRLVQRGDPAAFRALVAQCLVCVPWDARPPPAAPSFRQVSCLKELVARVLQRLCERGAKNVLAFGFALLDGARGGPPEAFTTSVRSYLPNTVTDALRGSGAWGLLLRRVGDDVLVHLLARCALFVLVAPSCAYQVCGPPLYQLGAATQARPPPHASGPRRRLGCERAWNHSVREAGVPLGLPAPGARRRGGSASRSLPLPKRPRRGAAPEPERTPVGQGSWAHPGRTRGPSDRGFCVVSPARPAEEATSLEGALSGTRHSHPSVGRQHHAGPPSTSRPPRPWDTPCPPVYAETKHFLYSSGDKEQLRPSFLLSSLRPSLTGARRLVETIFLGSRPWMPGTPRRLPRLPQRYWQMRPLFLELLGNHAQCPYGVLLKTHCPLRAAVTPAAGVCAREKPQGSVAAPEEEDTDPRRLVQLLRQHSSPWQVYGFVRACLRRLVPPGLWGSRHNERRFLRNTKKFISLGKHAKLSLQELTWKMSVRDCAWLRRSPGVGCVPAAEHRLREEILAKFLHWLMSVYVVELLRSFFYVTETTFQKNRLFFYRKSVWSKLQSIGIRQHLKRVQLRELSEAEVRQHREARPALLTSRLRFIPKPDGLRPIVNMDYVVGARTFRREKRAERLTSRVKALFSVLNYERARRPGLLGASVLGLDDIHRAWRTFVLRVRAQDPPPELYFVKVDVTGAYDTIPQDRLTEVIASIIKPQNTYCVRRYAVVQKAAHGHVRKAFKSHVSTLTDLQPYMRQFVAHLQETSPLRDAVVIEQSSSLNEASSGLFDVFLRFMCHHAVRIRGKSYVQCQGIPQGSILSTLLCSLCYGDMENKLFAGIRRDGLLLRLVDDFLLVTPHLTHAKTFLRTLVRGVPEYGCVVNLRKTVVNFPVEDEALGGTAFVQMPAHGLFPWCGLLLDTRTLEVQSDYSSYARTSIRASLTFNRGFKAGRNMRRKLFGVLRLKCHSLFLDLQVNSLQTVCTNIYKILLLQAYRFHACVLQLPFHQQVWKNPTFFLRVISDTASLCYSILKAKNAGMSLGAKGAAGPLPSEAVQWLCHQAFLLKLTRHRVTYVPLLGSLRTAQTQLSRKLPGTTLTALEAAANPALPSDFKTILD

As for `CSc1ccccc1Nc1c2ccc(NC(=O)CCN3CCCC3)cc2nc2cc(NC(=O)CCN3CCCC3)ccc12`, the figures for the IC50 in assay [1] and in assay [3] were 2.5 µM and 0.1 µM, respectively. The molecule also registered an EC50 in assay [2] of 0.15 µM.

As for `CN(C)CCNc1c2cc(NC(=O)CCN3CCCC3)ccc2nc2ccc(NC(=O)CCN3CCCC3)cc12`, the IC50 in assay [1] was more than 25 µM; in assay [3], 11 µM. In assay [2], this molecule came in with an EC50 of 0.57 µM.

With `O=C(CCN1CCCC1)Nc1ccc2c(NC3CCCCC3)c3cc(NC(=O)CCN4CCCC4)ccc3nc2c1`, the IC50 turned out to be 14 µM in assay [1] and 10 µM in assay [3]. Besides, in assay [2], the EC50 is 0.21 µM.

Turning to `CN(C)CCCNc1c2ccc(NC(=O)CCN3CCCC3)cc2nc2ccc(NC(=O)CCN3CCCC3)cc12`, the IC50 in assay [1] and in assay [3] was more than 25 µM each time. Also, the EC50 in assay [2] was 0.08 µM.

Consider `CN(C)c1ccc(Nc2c3ccc(NC(=O)CCN4CCCC4)cc3nc3ccc(NC(=O)CCN4CCCC4)cc23)cc1`, for which the IC50 came to 10 µM in assay [1] and 7.9 µM in assay [3]. The same molecule returned an EC50 in assay [2] of 0.17 µM.

Turning to `O=C(CCN1CCCC1)Nc1ccc2nc3ccc(NC(=O)CCN4CCCC4)cc3c(Nc3ccccc3)c2c1`, the half-maximal inhibitory concentration (IC50) turned out to be 12.5 µM in assay [1] and 2.6 µM in assay [3]. This molecule displayed an EC50 in assay [2] of 1.29 µM.

Consider `CN(C)c1cccc(Nc2c3ccc(NC(=O)CCN4CCCC4)cc3nc3cc(NC(=O)CCN4CCCC4)ccc23)c1`, for which the values for the IC50 in assay [1] and in assay [3] were 2 µM and 7.9 µM, respectively. The molecule further showed an EC50 in assay [2] of 0.1 µM.

`CSc1cccc(Nc2c3ccc(NC(=O)CCN4CCCC4)cc3nc3cc(NC(=O)CCN4CCCC4)ccc23)c1`: the IC50 in assay [1] is 1.3 µM; in assay [3], 2.8 µM. The molecule further returned a concentration giving a half-maximal response (EC50) in assay [2] of 0.1 µM.

Turning to `O=C(CCN1CCCC1)Nc1ccc2c(NC3CC3)c3ccc(NC(=O)CCN4CCCC4)cc3nc2c1`, the IC50 in assay [1] is more than 25 µM; in assay [3], 19 µM. In assay [2], the EC50 turned out to be 0.05 µM.

`O=C(CCN1CCCC1)Nc1ccc2c(NC3CCCCC3)c3ccc(NC(=O)CCN4CCCC4)cc3nc2c1`: the IC50 in assay [1] was found to be 2.5 µM; in assay [3] it was 12.5 µM. This molecule yielded an EC50 in assay [2] of 0.09 µM.

With `CN(C)c1cccc(Nc2c3cc(NC(=O)CCN4CCCC4)ccc3nc3ccc(NC(=O)CCN4CCCC4)cc23)c1`, the IC50 in assay [1] was determined as 12.6 µM; in assay [3], 3.2 µM. The molecule also showed a half-maximal effective concentration (EC50) in assay [2] of 0.6 µM.

On to `Nc1cccc(Nc2c3cc(NC(=O)CCN4CCCC4)ccc3nc3ccc(NC(=O)CCN4CCCC4)cc23)c1`, for which the figures for the IC50 in assay [1] and in assay [3] were more than 25 µM and 6.3 µM, respectively. This molecule also came in with a half-maximal effective concentration (EC50) in assay [2] of 1.09 µM.

Turning to `Nc1ccccc1Nc1c2ccc(NC(=O)CCN3CCCC3)cc2nc2cc(NC(=O)CCN3CCCC3)ccc12`, the values for the IC50 in assay [1] and in assay [3] were 7.1 µM and 11 µM, respectively. The molecule further had an EC50 in assay [2] of 0.02 µM.

`O=C(CCN1CCCC1)Nc1ccc2c(NCc3cccnc3)c3ccc(NC(=O)CCN4CCCC4)cc3nc2c1`: the IC50 in assay [1] and in assay [3] was more than 25 µM throughout. The same molecule had an EC50 in assay [2] of 0.066 µM.

For the molecule `CN(C)CCNc1c2ccc(NC(=O)CCN3CCCC3)cc2nc2ccc(NC(=O)CCN3CCCC3)cc12`, the IC50 in assay [1] and in assay [3] was more than 25 µM in each case. In assay [2], this molecule registered an EC50 of 0.27 µM.

On to `CN(C)CCNc1c2ccc(NC(=O)CCN3CCCC3)cc2nc2cc(NC(=O)CCN3CCCC3)ccc12`, for which the IC50 in assay [1] and in assay [3] was more than 25 µM throughout. In addition, the EC50 in assay [2] was 0.018 µM. Besides, the Ka worked out at 57000000 M⁻¹ in the assay listed under Homo sapiens [4] and 4900000 M⁻¹ at Nucleic Acid.

`O=C(CCN1CCCC1)Nc1ccc2c(Nc3ccccc3)c3cc(NC(=O)CCN4CCCC4)ccc3nc2c1`: the IC50 in assay [1] was 14 µM; in assay [3], 5.6 µM. The molecule further registered an EC50 in assay [2] of 1.33 µM.

In the case of `O=C(CCN1CCCC1)Nc1ccc2c(NCCN3CCCCC3)c3ccc(NC(=O)CCN4CCCC4)cc3nc2c1`, the results for the IC50 in assay [1] and in assay [3] were 11.2 µM and 12.6 µM, respectively. The molecule also came in with an EC50 in assay [2] of 0.05 µM.

In the case of `CC(=O)Nc1cccc(Nc2c3ccc(NC(=O)CCN4CCCC4)cc3nc3cc(NC(=O)CCN4CCCC4)ccc23)c1`, the IC50 in assay [1] and in assay [3] was more than 25 µM in each case. The same molecule came in with an EC50 in assay [2] of 0.1 µM.

Consider `COc1ccc(Nc2c3cc(NC(=O)CCN4CCCC4)ccc3nc3ccc(NC(=O)CCN4CCCC4)cc23)cc1`, for which the IC50 was found to be 12.6 µM in assay [1] and 10 µM in assay [3]. Moreover, the midpoint of the response in assay [2], the EC50, lay at 0.46 µM.

With `Nc1ccc(Nc2c3cc(NC(=O)CCN4CCCC4)ccc3nc3ccc(NC(=O)CCN4CCCC4)cc23)cc1`, the IC50 in assay [1] and in assay [3] was more than 25 µM in each case. Also, the midpoint of the response in assay [2], the EC50, lay at 0.2 µM.

Turning to `CN(C)CCCNc1c2ccc(NC(=O)CCN3CCCC3)cc2nc2cc(NC(=O)CCN3CCCC3)ccc12`, the IC50 in assay [1] and in assay [3] was more than 25 µM throughout. The EC50 in assay [2] turned out to be 0.06 µM.

With `COCCNc1c2ccc(NC(=O)CCN3CCCC3)cc2nc2cc(NC(=O)CCN3CCCC3)ccc12`, the IC50 in assay [1] and in assay [3] was 10 µM throughout. In addition, the midpoint of the response in assay [2], the EC50, lay at 0.14 µM.

In the case of `Nc1ccc(Nc2c3ccc(NC(=O)CCN4CCCC4)cc3nc3cc(NC(=O)CCN4CCCC4)ccc23)cc1`, the IC50 in assay [1] and in assay [3] was 25 µM each time. A half-maximal effect in assay [2] (EC50) was put at 0.074 µM. Besides, the Ka was determined as 16000000 M⁻¹ in the assay listed under Homo sapiens [4] and 500000 M⁻¹ on Nucleic Acid.

As to `Nc1cccc(Nc2c3ccc(NC(=O)CCN4CCCC4)cc3nc3cc(NC(=O)CCN4CCCC4)ccc23)c1`, the IC50 in assay [1] and in assay [3] was 12.6 µM throughout. The molecule also displayed an EC50 in assay [2] of 0.06 µM.

Regarding `CN(C)c1ccc(Nc2c3ccc(NC(=O)CCN4CCCC4)cc3nc3cc(NC(=O)CCN4CCCC4)ccc23)cc1`, the results for the half-inhibitory concentration (IC50) in assay [1] and in assay [3] were 15.8 µM and 10 µM, respectively. The molecule further returned an EC50 in assay [2] of 0.115 µM. In addition, the Ka was 16000000 M⁻¹ in the assay listed under Homo sapiens [4] and 400000 M⁻¹ in the assay filed under Homo sapiens [5].

As for `CC(=O)c1ccc(Nc2c3ccc(NC(=O)CCN4CCCC4)cc3nc3cc(NC(=O)CCN4CCCC4)ccc23)cc1`, the IC50 in assay [1] came out at 2.2 µM; in assay [3], 3.2 µM. The molecule also came in with an EC50 in assay [2] of 0.04 µM.

As for `O=C(CCN1CCCC1)Nc1ccc2c(NC3CCCCCC3)c3ccc(NC(=O)CCN4CCCC4)cc3nc2c1`, the IC50 in assay [1] and in assay [3] was 3.2 µM throughout. The same molecule registered an EC50 in assay [2] of 0.21 µM.

Consider `Nc1ccc(Nc2c3ccc(NC(=O)CCN4CCCC4)cc3nc3ccc(NC(=O)CCN4CCCC4)cc23)cc1`, for which the half-maximal inhibitory concentration (IC50) in assay [1] and in assay [3] was more than 25 µM each time. Also, the EC50 in assay [2] came out at 0.08 µM.

Take `CN(C)c1ccc(Nc2c3cc(NC(=O)CCN4CCCC4)ccc3nc3ccc(NC(=O)CCN4CCCC4)cc23)cc1`: the IC50 in assay [1] was more than 25 µM; in assay [3], 19 µM. In assay [2], this molecule registered an EC50 of 0.5 µM.

Turning to `Nc1cccc(Nc2c3ccc(NC(=O)CCN4CCCC4)cc3nc3ccc(NC(=O)CCN4CCCC4)cc23)c1`, the results for the half-maximal inhibitory concentration (IC50) in assay [1] and in assay [3] were more than 25 µM and 15.8 µM, respectively. Also, the EC50 in assay [2] was found to be 0.21 µM.

With `COc1cccc(Nc2c3cc(NC(=O)CCN4CCCC4)ccc3nc3ccc(NC(=O)CCN4CCCC4)cc23)c1`, the IC50 in assay [1] was 10 µM; in assay [3], 2.5 µM. The half-maximal effective concentration (EC50) in assay [2] was found to be 2.73 µM.

As to `O=C(CCN1CCCC1)Nc1ccc2nc3ccc(NC(=O)CCN4CCCC4)cc3c(Nc3ccccc3O)c2c1`, the results for the IC50 in assay [1] and in assay [3] were more than 25 µM and 10 µM, respectively. This molecule registered an EC50 in assay [2] of 1.03 µM.

For `Nc1ccccc1Nc1c2ccc(NC(=O)CCN3CCCC3)cc2nc2ccc(NC(=O)CCN3CCCC3)cc12`, the IC50 was more than 25 µM in assay [1] and 15.8 µM in assay [3]. This molecule had an EC50 in assay [2] of 0.11 µM.

Consider `O=C(CCN1CCCC1)Nc1ccc2c(Nc3ccc(F)cc3)c3ccc(NC(=O)CCN4CCCC4)cc3nc2c1`, for which the IC50 in assay [1] is 0.5 µM; in assay [3], 3.2 µM. Also, in assay [2], the EC50 worked out at 0.07 µM.

With `Nc1ccccc1Nc1c2cc(NC(=O)CCN3CCCC3)ccc2nc2ccc(NC(=O)CCN3CCCC3)cc12`, the figures for the 50% inhibitory concentration (IC50) in assay [1] and in assay [3] were more than 25 µM and 17.8 µM, respectively. The half-maximal effective concentration (EC50) in assay [2] turned out to be 0.17 µM.

As for `CN1CCCC1CCNc1c2ccc(NC(=O)CCN3CCCC3)cc2nc2cc(NC(=O)CCN3CCCC3)ccc12` (stereo unspecified), the figures for the 50% inhibitory concentration (IC50) in assay [1] and in assay [3] were 25 µM and more than 25 µM, respectively. The 50% effective concentration (EC50) in assay [2] came to 0.018 µM.

Take `O=C(CCN1CCCC1)Nc1ccc2cc3ccc(NC(=O)CCN4CCCC4)cc3nc2c1`: the EC50 in assay [2] amounted to 5.2 µM. The Ka in the assay filed under Homo sapiens [4] stood at 1300000 M⁻¹; on Nucleic Acid, 1100000 M⁻¹. In assay [3], this molecule showed an IC50 of 2.6 µM.
